In brackets after ≈: the same amount, converted by molar mass.
What was measured:
A549 = experiment: Cytotoxicity against human A549 cells after 24 to 48 hrs by MTT assay; format: functional; details: read-out: LD50 (the source's name)
How it was run: (§1)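 A549 and HepG2 kept in DMEM with 10% FBS and 1% pen-strep. At passage 7, seeded at 10⁵ cells/well and allowed to adhere 14 h. Compound added at 0.03–128 μg/mL, untreated wells as controls. Incubation 37°C, 5% CO₂ for 24 or 48 h. MTT (5 mg/mL in PBS) added for 4 h, formazan dissolved in DMSO, OD570.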

Cryptococcus neoformans [1] = experiment: Fungicidal activity against Cryptococcus neoformans H99 measured after 24 hrs by time-kill assay; format: functional, var grubii H99
How it was run: (§2)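 Overnight C. neoformans washed in PBS and resuspended in HEPES-buffered YNB, pH 7.4. 2 × 10⁴ cells exposed to a range of drug concentrations in 10 mL with 0.5% DMSO final, at 37°C, 5% CO₂, shaking at 200 rpm. Aliquots sampled over 96 h, diluted and plated on YPD; CFU counted after 48 h at 30°C.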

[2] = Selectivity index, ratio of LD50 for human HepG2 cells to MIC80 for Cryptococcus neoformans H99; format: toxicity; details: read-out: Selectivity Index
How it was run: (§3)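 SI = LD₅₀/MIC₈₀. Cytotoxicity: A549 or HepG2 cells (DMEM, 10% FBS, passage 7, 10⁵ cells/well) adhered 14 h, then exposed to 0.03–128 μg/mL for 24 or 48 h at 37°C, 5% CO₂; MTT 4 h, formazan dissolved in DMSO, read at 570 nm. MIC₈₀ against C. neoformans from broth microdilution in HEPES-buffered YNB, pH 7.0.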

Cryptococcus neoformans [3] = experiment: Antifungal activity against Cryptococcus neoformans H99 measured after 24 to 72 hrs; format: functional; details: var grubii H99
How it was run: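 Modified CLSI broth microdilution with inoculum per M27A3. Compounds were serially diluted 32 to 0.03 μg/mL. Media: C. neoformans in HEPES-buffered YNB without amino acids (pH 7.0, 2% glucose); Candida strains in YNB without ammonium sulfate or amino acids plus 1% asparagine (pH 7.0, 2% glucose); A. fumigatus in RPMI (pH 7.0, 2% glucose).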

HepG2 = experiment: Cytotoxicity against human HepG2 cells after 24 to 48 hrs by MTT assay; format: functional; details: read-out: LD50 (the source's name); how it was run: as §1
[4] = Selectivity index, ratio of LD50 for human A549 cells to MIC80 for Cryptococcus neoformans H99; format: toxicity; details: read-out: Selectivity Index; how it was run: as §3
Cryptococcus neoformans [5] = experiment: Fungicidal activity against Cryptococcus neoformans H99 measured after 48 hrs by time-kill assay; format: functional, var grubii H99; how it was run: as §2

Compound | CC50 (A549) | MFC100 (Cryptococcus neoformans [1]) | selectivity ratio [2] | MIC80 (Cryptococcus neoformans [3]) | CC50 (HepG2) | selectivity ratio [4] | MFC100 (Cryptococcus neoformans [5])
O=C(N/N=C/c1cc(Cl)cc(Cl)c1O)c1cc(Br)cc(Br)c1 | 64 µg/mL (≈ 137 µM) | 0.5 µg/mL (≈ 1.07 µM) | 128 | 0.5 µg/mL (≈ 1.07 µM) | 64 µg/mL (≈ 137 µM) | 128 | –
O=C(N/N=C/c1cc(Cl)ccc1O)c1cc(Br)ccc1Br | 59 µg/mL (≈ 136 µM) | 0.25 µg/mL (≈ 0.578 µM) | 128 | 0.25 µg/mL (≈ 0.578 µM) | 32 µg/mL (≈ 74 µM) | 236 | –
CC(=O)Nc1ccc(C(=O)N/N=C/c2ccc(Br)cc2O)cc1 | – | – | – | > 16 µg/mL | – | – | –
Cc1ccc(O)c(/C=N/NC(=O)c2cc(Br)cc(Br)c2O)c1 | 4 µg/mL (≈ 9.34 µM) | 0.25 µg/mL (≈ 0.584 µM) | 32 | 0.25 µg/mL (≈ 0.584 µM) | 8 µg/mL (≈ 18.7 µM) | 16 | –
O=C(N/N=C/c1cc(Br)cc(Br)c1O)c1ccc(F)cc1 | 32 µg/mL (≈ 76.9 µM) | 0.25 µg/mL (≈ 0.601 µM) | 267 | 0.12 µg/mL (≈ 0.288 µM) | 32 µg/mL (≈ 76.9 µM) | 267 | –
O=C(N/N=C/c1cc(Br)cc(Br)c1O)c1ccc(C(F)(F)F)cc1F | 64 µg/mL (≈ 132 µM) | – | 133 | 0.12 µg/mL (≈ 0.248 µM) | 16 µg/mL (≈ 33.1 µM) | 533 | 0.5 µg/mL (≈ 1.03 µM)
O=C(N/N=C/c1cc(Cl)ccc1O)c1cccc(F)c1F | 72 µg/mL (≈ 232 µM) | – | 32 | 1 µg/mL (≈ 3.22 µM) | 32 µg/mL (≈ 103 µM) | 72 | 0.5 µg/mL (≈ 1.61 µM)
C/C(=N\NC(=O)c1ccc(Br)cc1Br)c1cc(Br)cc(Br)c1O | – | – | – | > 16 µg/mL | – | – | –
Cc1ccccc1-c1nnc(-c2cc(Br)ccc2O)o1 | – | – | – | > 16 µg/mL | – | – | –
Cc1ccc(O)c(/C=N/NC(=O)c2cc(Br)ccc2O)c1 | 16 µg/mL (≈ 45.8 µM) | 0.5 µg/mL (≈ 1.43 µM) | 64 | 0.25 µg/mL (≈ 0.716 µM) | 16 µg/mL (≈ 45.8 µM) | 64 | –
O=C(N/N=C/c1c(O)ccc2ccccc12)c1cc(Br)ccc1Br | 32 µg/mL (≈ 71.4 µM) | 0.25 µg/mL (≈ 0.558 µM) | 64 | 0.25 µg/mL (≈ 0.558 µM) | 16 µg/mL (≈ 35.7 µM) | 128 | –
O=C(N/N=C/c1cc(Cl)cc(Cl)c1O)c1cccc(Br)c1Br | 64 µg/mL (≈ 137 µM) | – | 16 | 1 µg/mL (≈ 2.14 µM) | 16 µg/mL (≈ 34.3 µM) | 64 | 1 µg/mL (≈ 2.14 µM)
O=C(N/N=C/c1cc(Br)cc(Br)c1O)c1ccc(OC(F)(F)F)cc1F | 16 µg/mL (≈ 32 µM) | – | 267 | 0.06 µg/mL (≈ 0.12 µM) | 16 µg/mL (≈ 32 µM) | 267 | 0.5 µg/mL (≈ 1 µM)
O=C(N/N=C/c1cc(Br)ccc1O)c1cc(Br)ccc1Br | 16 µg/mL (≈ 33.5 µM) | – | 128 | 0.25 µg/mL (≈ 0.524 µM) | 32 µg/mL (≈ 67.1 µM) | 64 | 1 µg/mL (≈ 2.1 µM)
O=C(N/N=C/c1cc(Br)cc(Br)c1O)c1cccc(Br)c1Br | 32 µg/mL (≈ 57.6 µM) | – | 32 | 0.5 µg/mL (≈ 0.9 µM) | 16 µg/mL (≈ 28.8 µM) | 64 | 2 µg/mL (≈ 3.6 µM)
O=C(N/N=C/c1cc(OC(F)(F)F)ccc1O)c1ccc(Br)cc1Br | 32 µg/mL (≈ 66.4 µM) | 2 µg/mL (≈ 4.15 µM) | 256 | 0.25 µg/mL (≈ 0.519 µM) | 64 µg/mL (≈ 133 µM) | 128 | –
Cc1ccc(O)c(/C=N/NC(=O)c2cc(Br)cc(Br)c2)c1 | 32 µg/mL (≈ 77.7 µM) | 1 µg/mL (≈ 2.43 µM) | 32 | 0.5 µg/mL (≈ 1.21 µM) | 16 µg/mL (≈ 38.8 µM) | 64 | –
Cc1ccc(O)c(/C=N/NC(=O)c2ccc(Br)cc2Br)c1 | 32 µg/mL (≈ 77.7 µM) | 2 µg/mL (≈ 4.85 µM) | 16 | 1 µg/mL (≈ 2.43 µM) | 16 µg/mL (≈ 38.8 µM) | 32 | –
O=C(N/N=C/c1cc(Br)cc(Br)c1O)c1cccc(OC(F)(F)F)c1 | – | – | – | 4 µg/mL (≈ 8.3 µM) | – | – | –
O=C(N/N=C/c1c(O)ccc2ccccc12)c1ccc(Br)cc1Br | 16 µg/mL (≈ 35.7 µM) | – | 533 | 0.12 µg/mL (≈ 0.268 µM) | 64 µg/mL (≈ 143 µM) | 133 | 0.5 µg/mL (≈ 1.12 µM)
Nc1ccc(C(=O)N/N=C/c2ccc(Br)cc2O)cc1 | – | – | – | 4 µg/mL (≈ 12 µM) | – | – | –
O=C(N/N=C/c1ccc(Br)cc1O)c1cccc(F)c1F | 16 µg/mL (≈ 45.1 µM) | – | 32 | 0.5 µg/mL (≈ 1.41 µM) | 16 µg/mL (≈ 45.1 µM) | 32 | 0.25 µg/mL (≈ 0.704 µM)
O=C(N/N=C/c1cc(Br)cc(Br)c1O)c1ccc(CF)cc1 | 16 µg/mL (≈ 37.2 µM) | 0.5 µg/mL (≈ 1.16 µM) | 32 | 0.5 µg/mL (≈ 1.16 µM) | 16 µg/mL (≈ 37.2 µM) | 32 | –
O=C(N/N=C/c1cc(Br)cc(Br)c1O)c1cccc(C(=O)N/N=C/c2cc(Br)cc(Br)c2O)c1 | – | – | – | > 16 µg/mL | – | – | –
C/C(=N\NC(=O)c1ccc(Br)cc1Br)c1cc(Br)ccc1O | – | – | – | > 16 µg/mL | – | – | –
CN(C)c1ccc(C(=O)N/N=C/c2cc(Br)ccc2O)cc1 | – | – | – | > 16 µg/mL | – | – | –
